Shown are actives, neighbours in structure and some others; about 4.9% of the full set was active somewhere.
FLuc act counter: FLuc activators, initial screening, artefact control for FLuc-dependent activation tests, biochemical, ATPlite luminescence; 200,000 tested, under 10 active; ATPlite luciferase biochemical, 10 min; 0 = ATP-free wells, 1 = DMSO control; activation factor at 10 µM; Luciferin 4-monooxygenase (Photinus pyralis), P08659;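 active = luciferase activation factor, scaled between plate controls, of at least 2 with compound at 10 µM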
Target sequence (P08659 whole entry, looked up): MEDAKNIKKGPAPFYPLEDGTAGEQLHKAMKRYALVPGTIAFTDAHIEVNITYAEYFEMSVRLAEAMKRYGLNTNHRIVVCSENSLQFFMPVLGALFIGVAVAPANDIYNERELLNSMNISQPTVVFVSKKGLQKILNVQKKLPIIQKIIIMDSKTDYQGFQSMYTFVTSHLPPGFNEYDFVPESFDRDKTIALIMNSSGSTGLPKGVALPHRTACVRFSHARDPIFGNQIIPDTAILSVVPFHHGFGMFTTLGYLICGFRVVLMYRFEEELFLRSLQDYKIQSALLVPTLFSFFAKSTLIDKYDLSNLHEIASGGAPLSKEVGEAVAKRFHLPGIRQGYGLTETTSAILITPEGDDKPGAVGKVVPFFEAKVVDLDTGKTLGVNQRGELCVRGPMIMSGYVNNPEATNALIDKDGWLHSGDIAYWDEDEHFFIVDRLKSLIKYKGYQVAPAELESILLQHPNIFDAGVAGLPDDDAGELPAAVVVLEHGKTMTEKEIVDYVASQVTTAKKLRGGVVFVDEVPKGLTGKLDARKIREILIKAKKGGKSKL
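System: luciferase plus luciferin reagent, cell-free; medium: PBS as buffer for the ATP substrate; dosing: test compounds dosed from 2 mM stocks in 100% DMSO; timing: 10 min post-reagent at room temperature; measured by: luminescence measurement of luciferase light output; evaluation: luciferase activation, seen as luminescence increase over controls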
STAT1 blocker: STAT1 signaling inhibitors, primary screen, cell-based, HTS, luciferase reporter; NIH 3T3 STAT1-luciferase reporter, IFN-gamma, luminescence; inhibition, % at 5.5 µM; 200,000 tested, 0.35% active;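 active = inhibition above a set limit, the mean inhibition across all tested compounds plus 3 SD, cut at about 34% in these data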
FLuc inh counter: firefly luciferase enzyme inhibitors, primary screen, artefact control for luciferase-based inhibitor screens, biochemical, luminescence, ATPLite | Luciferin 4-monooxygenase (Photinus pyralis), P08659 | 10 min | inhibition, % at 10 µM | 200,000 tested, 1.5% active | AID 1006, 2008;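 active = inhibition above about 50% when tested at 10 µM, limit read from the data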
STAT1 activator: STAT1 signaling activators, primary screen, cell-based, HTS, luciferase reporter. activation (% of control), % at 5.5 µM. AID 932, 2007. 200,000 tested, 2.6% active. NIH 3T3 STAT1-luciferase reporter, IFN-gamma, luminescence; 100% = IFN-gamma alone, no compound;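 active = activation above the screen-wide mean activation plus 3 SD, cut at about 130% in these data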
STAT3 activator: IL-6 driven STAT3 reporter potentiators, primary screen, U3A cells, luciferase, luminescence, MLSCN library; IL-6 STAT3-luciferase reporter; 100% = signal with IL-6 EC80 alone; activation (% of control), % at 5.6 µM; 190,000 tested, 0.91% active;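 active = activation above the screen-wide mean of compound activation plus 3 SD, cut at about 130% in these data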
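Detection: reporter luminescence signal / Assay system: STAT1-lacking human U3A cells, STAT3 luciferase reporter / Incubation: compound pre-incubation 1 h before IL-6, then 6 h stimulation at 37 °C / Control set: IL-6-only high control / Read-out: % activation relative to IL-6 control / Probe or stimulus: Interleukin-6, 33 ng/mL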
STAT3 inh: IL-6 driven STAT3 reporter inhibitors, primary screen, U3A cells, luciferase, luminescence, MLSCN library; IL-6 STAT3-luciferase reporter; host cell line lacks STAT1; inhibition, % at 5.5 µM; 190,000 tested, 0.89% active;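 active = inhibition above the mean inhibition across all screened compounds plus 3 SD, cut at about 44% in these data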
Numbers stand for hits; 0 = inactive; - = no result shown.

SMILES	FLuc act counter	STAT1 blocker	FLuc inh counter	STAT1 activator	STAT3 activator	STAT3 inh
CC(C)CN1CCN(Cc2ccc3ncccc3c2)CC1CCO (stereo not drawn)	0	0	0	0	0	0
O=c1c2ccccc2nc2n1CC/C2=C\c1ccccc1[N+](=O)[O-]	0	0	0	0	157.3	0
CCCN1CCN(C(=O)c2ccccc2-c2nc3ccccc3s2)CC1	0	0	0	0	0	0
C=CCNC(=O)COc1ccc(N(C)S(=O)(=O)c2ccc(NC(C)=O)cc2)cc1	0	0	0	0	0	0
CC(C)(C)c1ccc(C2CC2C(=O)N/N=C\c2ccc[nH]2)cc1 (stereo not drawn)	0	45.8	0	0	0	71.0
CCOC(=O)Cc1csc(NC(=O)c2cc3ccccc3o2)n1	0	0	0	0	0	0
O=C(Nc1ccc(S(=O)(=O)Nc2ncccn2)cc1)c1cccnc1	0	0	0	134	0	0
CC(=O)Nc1ccc(S(=O)(=O)NCC(=O)OCc2ccccc2)cc1	0	0	0	0	0	0
Cc1ccccc1SCCNC(=O)c1ccccc1Br	0	0	0	0	0	0
C/C(=N\NC(=O)c1ccc(Cl)cc1)c1cccc(NC(=O)c2cccnc2)c1	0	0	63	0	0	0
Nc1ccc2nn(-c3cccc4ccccc34)nc2c1	0	0	0	0	0	0
COc1ccc(-c2nnc(SCC(=O)/C(C#N)=C(\C)N)o2)cc1	0	0	0	136	0	0
Cc1ccc(C(=O)Cn2nnc3ccccc32)cc1C	0	0	0	143	0	0
COc1ccc(S(=O)(=O)NC(C)CCc2ccccc2)cc1 (stereo not drawn)	0	0	0	0	0	0
Cc1ccc2nc(NC(=O)COC(=O)c3ccncc3)sc2c1	0	0	0	0	0	0
COc1ccc(CCNC(=O)c2ccc(-c3ccc([N+](=O)[O-])cc3Cl)o2)cc1	0	0	0	0	0	0
CC(=NC1CCCC1)c1c(C)[nH]n(-c2nc3ccccc3s2)c1=O	0	0	0	141.7	0	0
Cc1ccc(NC(=O)CCn2nnc3ccccc32)cc1	0	0	0	130	0	0
CC(=O)c1cn(CC(=O)Nc2ccc(C)cc2)c2ccccc12	0	0	0	0	0	57
COCCOc1cc(NC(=O)c2cccc(OC)c2)c(Cl)cc1Cl	0	0	0	0	0	0
CCNS(=O)(=O)c1ccc2nc(NC(=O)/C=C/c3cc(OC)c(OC)c(OC)c3)sc2c1	0	0	0	0	0	0
CN(C)c1ccccc1C(=O)c1ccccc1N(C)C	0	0	0	132.0	0	0
CC(CC(=O)Nc1nc2ccccc2[nH]1)c1ccccc1 (stereo not drawn)	0	0	0	145.0	0	0
COc1ccc(-c2nnc(-c3ccc(N)cc3)o2)cc1	0	0	68	140	0	0
N/C(=N\OC(=O)C12CC3CC(CC(C3)C1)C2)c1ccccc1	0	0	65	0	0	0
SMILES	FLuc act counter	STAT1 blocker	FLuc inh counter	STAT1 activator	STAT3 activator	STAT3 inh
O=C(CSCC(=O)N1CCOCC1)Nc1nc(-c2ccc3c(c2)OCO3)cs1	0	0	0	0	0	0
COc1cc(OC)cc(C(=O)N[C@H](C(=O)OCC(=O)Nc2ccc(F)c(F)c2)C(C)C)c1	0	0	0	0	0	0
Cc1ccsc1-c1nc(CN(C)C(C2CC2)C2CC2)c(C)o1	0	0	0	0	0	0
Cc1cc(C)cc(C(=O)NCCCc2ccccc2)c1	0	0	0	0	0	0
Brc1cccc(-c2n[nH]c(-c3ccccc3)n2)c1	0	0	0	138.1	151.9	0
COc1ccc2nc(SCC(N)=O)[nH]c2c1	0	0	0	0	0	0
CN(C(=O)Nc1ccc(Cl)cc1Cl)C1CCCC1	0	0	0	135	0	0
COCCNC(=O)NC(=O)CN1CCCc2ccccc21	0	0	0	0	0	0
CCn1c(COc2cccc3cccnc23)nnc1SC(F)F	0	0	0	0	0	0
COc1ccc(/C(N)=N/OC(=O)c2cccc([N+](=O)[O-])c2C)cc1	0	0	0	0	133.8	0
CCNC(=O)COC(=O)c1ccc(-c2nc3ccccc3s2)s1	0	0	86.7	0	0	0
C=CCc1cccc2cc(C(=O)Nc3ccccc3C(=O)O)c(=O)oc12	0	72	0	0	0	0
Cc1ccc(CSc2nc3ccncc3[nH]2)cc1	0	71.5	98.0	0	0	100.0
O=c1c2ccccc2nnn1COc1ccc(Cl)cc1Br	0	0	0	133	0	0
C/C(N)=C(/C#N)C(=O)CSc1nnc(-c2ccccc2Br)o1	0	0	0	138	0	0
c1ccc(NCC2OCc3ccccc3CO2)cc1	0	0	0	136.0	0	0
COc1cc(C(=O)NNC2=CC(=O)CC(C)(C)C2)cc(OC)c1OC	0	0	0	0	0	0
Cn1c(=O)c2c(SCCN3CCOCC3)nc(C3CCCC3)nc2n(C)c1=O	0	0	0	0	0	0
N/C(=N\OCc1ccccc1)c1nonc1N	0	0	0	129.2	0	0
Cn1c(O)c(N=NC(=O)c2cc(-c3cccs3)nc3ccccc23)c2ccccc21	0	0	0	0	0	0
Cc1ccc2nc(SCc3ccc([N+](=O)[O-])cc3)[nH]c2c1	0	0	0	0	0	0
CC(C)(C)c1ccc(OCC(=O)Nc2ccc(-c3nc4cccnc4o3)cc2)cc1	0	0	0	0	0	0
C=CCN1C2CCCC1CC(NC(=S)Nc1ccc(Cl)cc1)C2 (stereo not drawn)	0	0	0	0	0	0
N#C/C(=C/c1ccc(N2CCCCC2)o1)C(=O)Nc1ccc2ccccc2c1	0	0	0	0	0	0
COc1ccccc1C(=O)Nc1ccccn1	0	0	0	132.5	0	0
C/C(=N\NC(=O)c1ccc(F)cc1)c1cccc(NC(=O)c2ccco2)c1	0	0	50	0	0	0
CN(c1cccc(NC(=O)CN(c2cccc(F)c2)S(C)(=O)=O)c1)S(C)(=O)=O	0	0	0	0	0	0
COc1ccc(N(CCC#N)S(=O)(=O)c2cccc3nsnc23)cc1	0	0	0	0	0	0
c1ccc(CCNc2nc(-c3ccccn3)cs2)cc1	0	0	0	142	0	0
COc1ccc(-c2nnc(-c3ccc(N(C)C)cc3)o2)cc1	0	0	0	0	0	0

Source: PubChem BioAssay
